From ChEMBL document CHEMBL4024778, “From Experiments to a Fast Easy-to-Use Computational Methodology to Predict Human Aldehyde Oxidase Selectivity and Metabolic Reactions” (J Med Chem, 2018) come the findings set out here.

Each structure is given as a SMILES string.

The subject of data set [1] is Liver. Kind of data set: Drug metabolism in human liver microsomes assessed as formation of 2-(pyrrolidin-1-yl)aniline after 60 mins. The data set is classed as ADME, microsome. The note with it: 1 h. (In general: Liver microsomes are vesicles of endoplasmic reticulum, rich in cytochrome P450 enzymes.)
Data set [2] addresses T1, Cytochrome P450 3A4 (Homo sapiens, UniProt P08684). Put plainly: Drug level treated with N1-(Naphthalen-2-yl)-N2-(pyrimidin-2-yl)ethane-1,2-diamine assessed as CYP3A4 (unknown origin)-mediated metabolite formation after 60 mins. The data set is classed as ADME. To be noted: 1 h.
In data set [3] the test system is Liver. Put plainly: Drug level in human liver microsomes treated with N1-(Naphthalen-2-yl)-N2-(pyrimidin-2-yl)ethane-1,2-diamine after 60 mins by LC-MS/MS analysis. The class given is ADME, microsome. The note with it: 1 h.
In data set [4] the test system is Liver. Kind of data set: Drug metabolism in human liver cytosol assessed as formation of 2-(pyrrolidin-1-yl)aniline at 10 uM after 60 mins by LC-MS/MS analysis. To be noted: 1 h. The class given is ADME, tissue-based. Put shortly:
(§1)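 Pooled human liver cytosol incubated with 10 μM substrate at pH 7.4 and 37 °C with 1 mM MgCl2·6H2O. Reactions stopped at 0 and 60 min with ice-cold acetonitrile containing 0.6 μM labetalol as internal standard, alongside a compound-free blank. Protein removed by centrifugation. Supernatant analysed by LC-MS/MS on a QTOF with electrospray ionization, using one of three reversed-phase gradient methods.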

Data set [5] relates to Liver. Put plainly: Drug metabolism in human liver microsomes after 60 mins. The note with it: 1 h. The data set is classed as ADME, microsome.
Data set [6] deals with Liver. Put plainly: Drug metabolism in human liver cytosol assessed as formation of 3-(2-(pyrimidin-2-ylamino)ethylamino)quinoxalin-2(1H)-one at 10 uM after 60 mins by LC-MS/MS analysis. The data set is classed as ADME, tissue-based. Put shortly:
as §1

Data set [7] deals with Liver. Kind of data set: Drug level in human liver cytosol treated with N1-(pyrimidin-2-yl)-N2-(quinoxalin-2-yl)ethane-1,2-diamine at 10 uM after 60 mins by LC-MS/MS analysis. The class given is ADME, tissue-based. To be noted: 1 h. Put shortly:
as §1

Data set [8] deals with T1, Cytochrome P450 3A4. Kind of data set: Drug metabolism assessed as CYP3A4 (unknown origin)-mediated formation of 2-(pyrimidin-2-ylamino)ethanol after 60 mins. The data set is classed as ADME. The note with it: 1 h.
The test system of data set [9] is Liver. Kind of data set: Drug metabolism in human liver microsomes assessed as formation of 2-(pyrimidin-2-ylamino)ethanol after 60 mins. The data set is classed as ADME, microsome. To be noted: 1 h.
For data set [10], the system named is Liver. Put plainly: Drug level in human liver microsomes treated with N-((1H-Indol-2-yl)methyl)-2-(pyrrolidin-1-yl)aniline after 60 mins. The data set is classed as ADME, microsome.
Data set [11] has as its system Liver. Put plainly: Drug level in human liver cytosol treated with N-(2-(Pyrrolidin-1-yl)phenyl)-1H-indole-2-carboxamide at 10 uM after 60 mins by LC-MS/MS analysis. The class given is ADME, tissue-based. A digest of the protocol:
as §1

T1 sequence (P08684 whole entry): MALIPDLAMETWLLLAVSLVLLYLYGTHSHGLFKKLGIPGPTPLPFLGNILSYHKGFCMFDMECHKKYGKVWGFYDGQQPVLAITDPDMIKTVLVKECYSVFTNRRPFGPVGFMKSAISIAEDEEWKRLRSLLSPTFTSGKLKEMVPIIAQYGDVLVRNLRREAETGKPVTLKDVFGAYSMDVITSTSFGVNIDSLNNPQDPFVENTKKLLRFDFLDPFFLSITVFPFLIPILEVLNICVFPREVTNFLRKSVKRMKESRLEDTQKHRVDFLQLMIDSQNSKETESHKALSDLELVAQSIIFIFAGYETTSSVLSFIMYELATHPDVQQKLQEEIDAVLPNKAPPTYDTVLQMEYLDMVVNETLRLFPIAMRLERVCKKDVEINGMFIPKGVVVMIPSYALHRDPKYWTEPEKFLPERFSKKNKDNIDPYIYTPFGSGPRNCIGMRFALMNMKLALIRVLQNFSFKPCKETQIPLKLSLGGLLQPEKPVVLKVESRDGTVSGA

`c1ccc(N2CCCC2)c(NCc2cc3ccccc3[nH]2)c1`: in the data set with Liver [1], the Drug metabolism result was “Metabolite_Detected”.

In the case of `OCCNc1ncccn1`, the Drug metabolism result on Cytochrome P450 3A4 [2] and with Liver [3] was “Metabolite_Detected” each time.

For `O=C(Nc1ccccc1N1CCCC1)c1cc2ccccc2[nH]1`, the Drug metabolism entry in the data set on Liver [4] is on record as “Metabolite_Detected”; with Liver [5], “Metabolite_Notdetected”.

For the molecule `c1cnc(NCCNc2cnc3ccccc3n2)nc1`, the results for the Drug metabolism result in the data set on Liver [5] and in the data set on Liver [6] were “Metabolite_Notdetected” and “Metabolite_Detected”, respectively.

Regarding `O=c1[nH]c2ccccc2nc1NCCNc1ncccn1`, in the data set with Liver [7], the Drug metabolism entry is “Metabolite_Detected”.

Turning to `c1cnc(NCCNc2ccc3ccccc3c2)nc1`, the Drug metabolism result on Cytochrome P450 3A4 [8] and in the data set with Liver [9] was “Metabolite_Detected” throughout.

With `Nc1ccccc1N1CCCC1`, the Drug metabolism result in the data set on Liver [10] and in the data set on Liver [11] was “Metabolite_Detected” throughout.
